Reference: ChEMBL document CHEMBL1140384, “Synthesis and structure-activity relationships of suramin-derived P2Y11 receptor antagonists with nanomolar potency” (J Med Chem, 2005)
pKi: −log10 of the molar value.

Experiments:
P2Y purinoceptor 2 = P2Y purinoceptor 2 (Homo sapiens, UniProt P41231); test: Percent inhibition of agonist-induced calcium mobilization at P2Y purinoceptor 2 recombinantly expressed in human HEK293 cells at 100 uM dose; format: functional, cell-based; conditions: in the assay text read “native in” for “recombinantly expressed in”
Sequence of P2Y purinoceptor 2 (P41231 whole entry): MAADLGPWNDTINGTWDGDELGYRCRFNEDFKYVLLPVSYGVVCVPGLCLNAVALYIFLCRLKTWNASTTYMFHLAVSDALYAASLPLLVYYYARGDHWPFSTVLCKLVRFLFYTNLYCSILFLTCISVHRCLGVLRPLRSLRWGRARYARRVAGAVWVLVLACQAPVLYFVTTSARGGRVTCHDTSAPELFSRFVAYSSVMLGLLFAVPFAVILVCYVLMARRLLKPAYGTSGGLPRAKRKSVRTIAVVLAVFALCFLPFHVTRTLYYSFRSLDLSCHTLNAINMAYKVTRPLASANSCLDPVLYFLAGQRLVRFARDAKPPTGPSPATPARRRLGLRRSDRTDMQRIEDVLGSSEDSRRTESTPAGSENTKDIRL
How it was run: (§1)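 Single 100 µM antagonist dose, preincubated 30 min at 37 °C, in a Ca2+ fluorescence assay (Oregon Green 488 BAPTA-1/AM). Agonists: 31.6 nM 2-MeSADP for native P2Y1 and 3.16 µM UTP for native P2Y2, both in HEK293 cells; 1 µM ATPγS for recombinant P2Y11 in 1321N1 cells. Response expressed as % of agonist control; mean ± SEM, n ≥ 3.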

[1] = target: T1, P2Y purinoceptor 11 (Homo sapiens) (UniProt Q96G91); test: Percent inhibition of agonist-induced calcium mobilization at P2Y purinoceptor 11 recombinantly expressed in human 1321N1 astrocytoma cells at 100 uM dose
T1 sequence (whole entry): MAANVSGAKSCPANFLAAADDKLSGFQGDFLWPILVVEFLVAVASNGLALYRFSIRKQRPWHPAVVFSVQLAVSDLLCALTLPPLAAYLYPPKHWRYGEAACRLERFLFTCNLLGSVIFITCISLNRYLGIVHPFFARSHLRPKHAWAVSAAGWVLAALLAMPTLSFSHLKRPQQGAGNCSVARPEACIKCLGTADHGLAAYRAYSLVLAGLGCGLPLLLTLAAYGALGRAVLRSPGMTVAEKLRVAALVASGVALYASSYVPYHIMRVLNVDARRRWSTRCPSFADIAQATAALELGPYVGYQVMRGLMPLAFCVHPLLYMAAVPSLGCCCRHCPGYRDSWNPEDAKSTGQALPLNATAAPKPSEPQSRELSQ

P2Y purinoceptor 1 = P2Y purinoceptor 1 (Homo sapiens, UniProt P47900); test: Percent inhibition of agonist-induced calcium mobilization at P2Y purinoceptor 1 recombinantly expressed in human HEK293 cells at 100 uM dose; format: functional, cell-based; conditions: in the assay text read “native in” for “recombinantly expressed in”; how it was run: as §1
Sequence of P2Y purinoceptor 1 (P47900 whole entry): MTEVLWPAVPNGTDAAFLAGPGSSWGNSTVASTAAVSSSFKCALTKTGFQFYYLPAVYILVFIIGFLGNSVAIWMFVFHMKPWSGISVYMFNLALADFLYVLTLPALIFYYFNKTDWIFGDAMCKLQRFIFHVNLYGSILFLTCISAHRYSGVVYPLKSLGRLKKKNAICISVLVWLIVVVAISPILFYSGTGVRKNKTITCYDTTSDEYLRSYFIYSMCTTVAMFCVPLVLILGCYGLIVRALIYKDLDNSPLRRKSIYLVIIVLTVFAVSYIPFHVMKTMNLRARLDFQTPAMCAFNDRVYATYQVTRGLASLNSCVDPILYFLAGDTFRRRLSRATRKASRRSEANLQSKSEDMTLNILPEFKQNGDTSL

P2Y purinoceptor 11 [2] = target: T2, P2Y purinoceptor 11 (Homo sapiens, UniProt Q96G91); test: Inhibitory concentration against P2Y purinoceptor 11 expressed in 1321N1 astrocytoma cells; n=6; format: cell-based
T2 sequence (Q96G91 whole entry): T1 sequence (whole entry)
How it was run: (§2)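 Human P2Y11 stably expressed in 1321N1 astrocytoma cells (G418 selection), loaded with Oregon Green 488 BAPTA-1/AM (3 µM, 60 min, 25 °C) in Krebs-HEPES. Compound preincubated 30 min at 37 °C before injection of 1 µM ATPγS. Ca2+ fluorescence read at ex 485/em 520 nm for 30 s. IC50 from concentration-inhibition curves; independent experiments each run in triplicate.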

[3] = target: T1, P2Y purinoceptor 11 (Homo sapiens); test: Relative potency was measured against P2Y purinoceptor 11; format: functional
P2Y purinoceptor 11 [4] = target: T2, P2Y purinoceptor 11; test: Inhibitory concentration against P2Y purinoceptor 11 expressed in 1321N1 astrocytoma cells; n=7; format: cell-based; how it was run: as §2
P2Y purinoceptor 11 [5] = target: T2, P2Y purinoceptor 11; test: Inhibitory concentration against P2Y purinoceptor 11 expressed in 1321N1 astrocytoma cells; n=3; format: cell-based; how it was run: as §2
P2Y purinoceptor 11 [6] = target: T2, P2Y purinoceptor 11; test: Inhibitory concentration against P2Y purinoceptor 11 expressed in 1321N1 astrocytoma cells; n=4; format: cell-based; how it was run: as §2

Row | Compound | inhibition (P2Y purinoceptor 2) [%] | inhibition [1] [%] | inhibition (P2Y purinoceptor 1) [%] | pKi (P2Y purinoceptor 11 [2]) | Rel potency [3] | pKi (P2Y purinoceptor 11 [4]) | pKi (P2Y purinoceptor 11 [5]) | pKi (P2Y purinoceptor 11 [6])
1 | O=C(Nc1cc(C(=O)Nc2ccc(S(=O)(=O)O)c3cc(S(=O)(=O)O)cc(S(=O)(=O)O)c23)ccc1-c1ccccc1)Nc1cc(C(=O)Nc2ccc(S(=O)(=O)O)c3cc(S(=O)(=O)O)cc(S(=O)(=O)O)c23)ccc1-c1ccccc1 | 0 | 35.9 | 34.2 |  |  |  |  | 
2 | Cc1ccc(C(=O)Nc2ccc(S(=O)(=O)O)c3cc(S(=O)(=O)O)cc(S(=O)(=O)O)c23)cc1NC(=O)c1cccc(NC(=O)Nc2cccc(C(=O)Nc3cc(C(=O)Nc4ccc(S(=O)(=O)O)c5cc(S(=O)(=O)O)cc(S(=O)(=O)O)c45)ccc3C)c2)c1 [SURAMIN] | 50.5 | 93.7 | 54.5 | 6.52 | 15 |  |  | 
3 | COc1ccc(C(=O)Nc2ccc(S(=O)(=O)O)c3cc(S(=O)(=O)O)cc(S(=O)(=O)O)c23)cc1NC(=O)c1cccc(NC(=O)Nc2cccc(C(=O)Nc3cc(C(=O)Nc4ccc(S(=O)(=O)O)c5cc(S(=O)(=O)O)cc(S(=O)(=O)O)c45)ccc3OC)c2)c1 | 44.9 | 92.2 | 23.2 |  | 59 | 7.12 |  | 
4 | CCc1ccc(C(=O)Nc2ccc(S(=O)(=O)O)c3cc(S(=O)(=O)O)cc(S(=O)(=O)O)c23)cc1NC(=O)c1cccc(NC(=O)Nc2cccc(C(=O)Nc3cc(C(=O)Nc4ccc(S(=O)(=O)O)c5cc(S(=O)(=O)O)cc(S(=O)(=O)O)c45)ccc3CC)c2)c1 | 48.8 | 84.9 | 48.7 |  | 4.5 |  | 6.00 | 
5 | O=C(Nc1cc(C(=O)Nc2ccc(S(=O)(=O)O)c3cc(S(=O)(=O)O)cc(S(=O)(=O)O)c23)ccc1F)Nc1cc(C(=O)Nc2ccc(S(=O)(=O)O)c3cc(S(=O)(=O)O)cc(S(=O)(=O)O)c23)ccc1F | 0 | 64.7 | 60 |  |  |  |  | 
6 | COCc1ccc(C(=O)Nc2ccc(S(=O)(=O)O)c3cc(S(=O)(=O)O)cc(S(=O)(=O)O)c23)cc1NC(=O)c1cccc(NC(=O)Nc2cccc(C(=O)Nc3cc(C(=O)Nc4ccc(S(=O)(=O)O)c5cc(S(=O)(=O)O)cc(S(=O)(=O)O)c45)ccc3COC)c2)c1 | 44.3 | 71.6 | 47.5 |  | 1.9 |  |  | 5.62
7 | CC(C)c1ccc(C(=O)Nc2ccc(S(=O)(=O)O)c3cc(S(=O)(=O)O)cc(S(=O)(=O)O)c23)cc1NC(=O)Nc1cc(C(=O)Nc2ccc(S(=O)(=O)O)c3cc(S(=O)(=O)O)cc(S(=O)(=O)O)c23)ccc1C(C)C | 14.2 | 23.2 | 28.7 |  |  |  |  | 
8 | COc1ccc(C(=O)Nc2ccc(S(=O)(=O)O)c3cc(S(=O)(=O)O)cc(S(=O)(=O)O)c23)cc1NC(=O)Nc1cc(C(=O)Nc2ccc(S(=O)(=O)O)c3cc(S(=O)(=O)O)cc(S(=O)(=O)O)c23)ccc1OC | 53.6 | 11.2 | 40 |  |  |  |  | 
9 | O=C(Nc1cccc(C(=O)Nc2cc(C(=O)Nc3ccc(S(=O)(=O)O)c4cc(S(=O)(=O)O)cc(S(=O)(=O)O)c34)ccc2Cl)c1)Nc1cccc(C(=O)Nc2cc(C(=O)Nc3ccc(S(=O)(=O)O)c4cc(S(=O)(=O)O)cc(S(=O)(=O)O)c34)ccc2Cl)c1 | 55.2 | 93 | 40.6 |  | 42 | 6.97 |  | 
10 | Cc1ccc(C(=O)Nc2ccc(S(=O)(=O)O)c3cc(S(=O)(=O)O)cc(S(=O)(=O)O)c23)cc1NC(=O)Nc1cc(C(=O)Nc2ccc(S(=O)(=O)O)c3cc(S(=O)(=O)O)cc(S(=O)(=O)O)c23)ccc1C | 28.4 | 86.6 | 0 |  | 0.6 |  | 5.12 | 
11 | O=C(Nc1cc(C(=O)Nc2ccc(S(=O)(=O)O)c3cc(S(=O)(=O)O)cc(S(=O)(=O)O)c23)ccc1Cl)Nc1cc(C(=O)Nc2ccc(S(=O)(=O)O)c3cc(S(=O)(=O)O)cc(S(=O)(=O)O)c23)ccc1Cl | 0 | 59 | 57.8 |  |  |  |  | 
12 | CC(C)c1ccc(C(=O)Nc2ccc(S(=O)(=O)O)c3cc(S(=O)(=O)O)cc(S(=O)(=O)O)c23)cc1NC(=O)c1cccc(NC(=O)Nc2cccc(C(=O)Nc3cc(C(=O)Nc4ccc(S(=O)(=O)O)c5cc(S(=O)(=O)O)cc(S(=O)(=O)O)c45)ccc3C(C)C)c2)c1 | 31.1 | 83.1 | 45 |  | 10 |  | 6.35 | 
13 | O=C(Nc1cccc(C(=O)Nc2cc(C(=O)Nc3ccc(S(=O)(=O)O)c4cc(S(=O)(=O)O)cc(S(=O)(=O)O)c34)ccc2-c2ccccc2)c1)Nc1cccc(C(=O)Nc2cc(C(=O)Nc3ccc(S(=O)(=O)O)c4cc(S(=O)(=O)O)cc(S(=O)(=O)O)c34)ccc2-c2ccccc2)c1 | 73.2 | 79.9 | 75.1 |  | 15 |  | 6.52 | 
14 | CCc1ccc(C(=O)Nc2ccc(S(=O)(=O)O)c3cc(S(=O)(=O)O)cc(S(=O)(=O)O)c23)cc1NC(=O)Nc1cc(C(=O)Nc2ccc(S(=O)(=O)O)c3cc(S(=O)(=O)O)cc(S(=O)(=O)O)c23)ccc1CC | 20.8 | 39.9 | 38.4 |  |  |  |  | 
15 | COCc1ccc(C(=O)Nc2ccc(S(=O)(=O)O)c3cc(S(=O)(=O)O)cc(S(=O)(=O)O)c23)cc1NC(=O)Nc1cc(C(=O)Nc2ccc(S(=O)(=O)O)c3cc(S(=O)(=O)O)cc(S(=O)(=O)O)c23)ccc1COC | 13 | 23.8 | 31.7 |  |  |  |  | 
16 | O=C(Nc1cccc(C(=O)Nc2ccc(S(=O)(=O)O)c3cc(S(=O)(=O)O)cc(S(=O)(=O)O)c23)c1)Nc1cccc(C(=O)Nc2ccc(S(=O)(=O)O)c3cc(S(=O)(=O)O)cc(S(=O)(=O)O)c23)c1 | 24 | 54.2 | 19.7 |  |  |  |  | 
